Test results published in ChEMBL document CHEMBL4145471, “New 1,5 and 2,5-disubstituted tetrazoles-dependent activity towards surface barrier of Candida albicans” (Eur J Med Chem, 2018).

Columns and labels:
Candida albicans [1] = experiment: Antifungal activity against Candida albicans ATCC 90028 at 4 ug/ml after 18 hrs relative to control; format: functional
In short: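 Planktonic broth microdilution per M27-A3 in MOPS-buffered RPMI 1640 (pH 7.0), final inoculum 1.8×10^3 cells/mL, compounds 0.0313–16 µg/mL from 1600 µg/mL stocks in ethanol or DMSO. Incubated at 35°C without agitation; OD405 read at 18 and 48 h. % inhibition was derived from test, sterility (no inoculum) and solvent growth-control wells. Amphotericin B at 0.5 µg/mL served as the 100% control.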

Candida albicans [2] = experiment: Antifungal activity against Candida albicans ATCC 90028 at 0.25 ug/ml after 18 hrs relative to control; format: functional
In short: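 Fluconazole (water stock, diluted in RPMI 1640) tested by CLSI M27-A3 broth microdilution against C. albicans ATCC 90028. Inoculum 1.8×10^3 cells/mL in RPMI 1640 buffered with MOPS, pH 7.0. Incubation at 35°C without agitation, read at 18 and 48 h. Growth by OD405 and visually; inhibition % calculated against solvent growth-control wells after subtracting sterility-control wells.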

Candida albicans [3] = experiment: Antifungal activity against Candida albicans ATCC 90028 at 0.0625 ug/ml after 18 hrs relative to control; format: functional
Candida albicans [4] = experiment: Fungicidal activity against Candida albicans ATCC 90028 at 16 ug/ml after 48 hrs by M27-A3 microdilution method; format: functional
In short: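 After 48 h at 35°C in M27-A3 microdilution plates (compound at 16 µg/mL), 50 µL aliquots from treated and solvent-control wells were diluted 10^4 in PBS and plated on drug-free Sabouraud dextrose agar, then incubated 48 h at 35°C. Reduction R = lg CFU/mL control − lg CFU/mL treated; R ≥ 3 defined as fungicidal.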

Candida albicans [5] = experiment: Synergistic antifungal activity against Candida albicans ATCC 90028 at 80 ug/ml after 48 hrs in presence of 10 ug/ml fluconazol by checkerboard assay relative to control; format: functional
In short: (§1)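 Checkerboard in C. albicans ATCC 90028, inoculum prepared per CLSI M27-A3 in RPMI. Fluconazole serially diluted 80-1.25 µg/mL across the plate against the partner compound at 80-1.25 µg/mL final. Incubated 48 h at 35°C. Metabolic activity read by XTT reduction at 475 nm (660 nm reference), given as % of the untreated growth control.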

Candida albicans [6] = experiment: Synergistic antifungal activity against Candida albicans ATCC 90028 at 80 ug/ml after 48 hrs in presence of 5 ug/ml fluconazol by checkerboard assay relative to control; format: functional; in short: as §1
Candida albicans [7] = experiment: Synergistic antifungal activity against Candida albicans ATCC 90028 at 40 ug/ml after 48 hrs in presence of 80 ug/ml fluconazol by checkerboard assay relative to control; format: functional; in short: as §1
Candida albicans [8] = experiment: Synergistic antifungal activity against Candida albicans ATCC 90028 at 40 ug/ml after 48 hrs in presence of 10 ug/ml fluconazol by checkerboard assay relative to control; format: functional; in short: as §1
Candida albicans [9] = experiment: Synergistic antifungal activity against Candida albicans ATCC 90028 at 40 ug/ml after 48 hrs in presence of 2.5 ug/ml fluconazol by checkerboard assay relative to control; format: functional
In short: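 Checkerboard microdilution (M27-A3) on C. albicans ATCC 90028 in RPMI 1640: fluconazole (80-1.25 µg/mL) crossed with tetrazole (80-1.25 µg/mL final), incubated at 35°C for 48 h. Growth by OD405 at 18 and 48 h, endpoint taken as 100% inhibition. FIC index = sum of the two agents' FICs; <1 synergism, >1 antagonism.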

Candida albicans [10] = experiment: Synergistic antifungal activity against Candida albicans ATCC 90028 at 20 ug/ml after 48 hrs in presence of 1.25 ug/ml fluconazol by checkerboard assay relative to control; format: functional; in short: as §1
Candida albicans [11] = experiment: Synergistic antifungal activity against Candida albicans ATCC 90028 at 5 ug/ml after 48 hrs in presence of 40 ug/ml fluconazol by checkerboard assay relative to control; format: functional; in short: as §1
Candida albicans [12] = experiment: Antifungal activity against Candida albicans ATCC 90028 assessed as inhibition of metabolic activity at 10 ug/ml after 48 hrs in presence of 10 ug/ml fluconazol by XTT assay relative to control; format: functional; conditions: ATCC 90028, 48 h, values are per cent of control
In short: (§2)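 Checkerboard against strain ATCC 90028, inoculum per M27-A3: fluconazole 80-1.25 µg/mL on one axis, tetrazole 80-1.25 µg/mL on the other. Plates at 35°C for 48 h, then XTT metabolic reduction read at 475 nm (660 nm reference). Activity is the drop in mean absorbance against untreated growth control. FICs and their summed FIC index are taken at 50% reduction in metabolic activity.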

Candida albicans [13] = experiment: Antifungal activity against Candida albicans ATCC 90028 assessed as inhibition of metabolic activity at 2.5 ug/ml after 48 hrs in presence of 5 ug/ml fluconazol by XTT assay relative to control; format: functional; conditions: values are per cent of control
In short: (§3)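 C. albicans ATCC 90028 in checkerboard: fluconazole serial dilutions (80-1.25 µg/mL) crossed with tetrazole (80-1.25 µg/mL final), M27-A3 inoculum in RPMI 1640, 35°C for 48 h. Metabolic activity measured by XTT reduction, read at 475 nm (660 nm reference). Activity expressed relative to untreated growth control absorbance.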

Candida albicans [14] = experiment: Antifungal activity against Candida albicans ATCC 90028 assessed as inhibition of metabolic activity at 1.25 ug/ml after 48 hrs in presence of 10 ug/ml fluconazol by XTT assay relative to control; format: functional; conditions: values are per cent of control; in short: as §2
Candida albicans [15] = experiment: Antifungal activity against Candida albicans ATCC 90028 assessed as inhibition of metabolic activity at 1.25 ug/ml after 48 hrs in presence of 5 ug/ml fluconazol by XTT assay relative to control; format: functional; conditions: values are per cent of control; in short: as §2
Candida albicans [16] = experiment: Antifungal activity against Candida albicans ATCC 90028 assessed as inhibition of metabolic activity at 1.25 ug/ml after 48 hrs in presence of 2.5 ug/ml fluconazol by XTT assay relative to control; format: functional; conditions: values are per cent of control; in short: as §3
Candida albicans [17] = experiment: Antifungal activity against Candida albicans ATCC 90028 assessed as metabolic activity at 80 ug/ml after 48 hrs in presence of 5 ug/ml fluconazol by XTT assay relative to control
Candida albicans [18] = experiment: Antifungal activity against Candida albicans ATCC 90028 assessed as metabolic activity at 20 ug/ml after 48 hrs in presence of 5 ug/ml fluconazol by XTT assay relative to control
Candida albicans [19] = experiment: Antifungal activity against Candida albicans ATCC 90028 assessed as metabolic activity at 20 ug/ml after 48 hrs in presence of 10 ug/ml fluconazol by XTT assay relative to control
Candida albicans [20] = experiment: Antifungal activity against Candida albicans ATCC 90028 assessed as metabolic activity at 20 ug/ml after 48 hrs in presence of 1.25 ug/ml fluconazol by XTT assay relative to control

Row | Structure (SMILES) | Activity (Candida albicans [1]) [%] | Activity (Candida albicans [2]) [%] | Activity (Candida albicans [3]) [%] | Activity (Candida albicans [4]) [log10CFU/ml] | growth inhibition (GI) (Candida albicans [5]) [%] | growth inhibition (GI) (Candida albicans [6]) [%] | growth inhibition (GI) (Candida albicans [7]) [%] | growth inhibition (GI) (Candida albicans [8]) [%] | growth inhibition (GI) (Candida albicans [9]) [%] | growth inhibition (GI) (Candida albicans [10]) [%] | growth inhibition (GI) (Candida albicans [11]) [%] | residual activity at 10 µg/mL (Candida albicans [12]) [%] | residual activity (Candida albicans [13]) [%] | residual activity (Candida albicans [14]) [%] | residual activity (Candida albicans [15]) [%] | residual activity (Candida albicans [16]) [%] | Metabolic activity (Candida albicans [17]) [%] | Metabolic activity (Candida albicans [18]) [%] | Metabolic activity (Candida albicans [19]) [%] | Metabolic activity (Candida albicans [20]) [%]
1 | ClCCCn1nnnc1-c1ccccc1Cl | 99.62 | 99.96 | 99.9 | 0.18 | 99.78 | 99.27 | 99.54 | 99.59 | 99.14 | 100 | 99.25 | 75.4 | 100 | 62.08 | 100 | 71.55 | 100 | 99.55 | 68.01 | 0
2 | Cc1ccc(-c2nnn(CCCN3CCOCC3)n2)cc1 | 99.75 | 98.25 | 99.5 | 0.56 | 99.8 | 97.8 | 99.59 | 99.69 | 99.77 | 98.75 | 99.15 | 99 | 100 | 100 | 100 | 100 | 100 | 100 | 46.94 | 76.07
3 | CCOC(=O)CCn1nnc(-c2ccccc2)n1 | 99.96 | 98.4 | 99.57 | 0.33 | 99.84 | 99.18 | 99.58 | 99.53 | 99.74 | 99.79 | 99.51 | 76.2 | 95.38 | 74.44 | 100 | 75.73 | 100 | 100 | 59.93 | 90.68
